Source: ChEMBL document CHEMBL1134208, “Controlled drug release: new water-soluble prodrugs of an HIV protease inhibitor” (Bioorg Med Chem Lett, 2001)
≈ marks a conversion by molar mass, not a printed value.

How the values were obtained:
Type in all cases: ADME
[1] = Time required for 50% release of KNI-727 at 37 degree celsius
How it was run: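 Prodrug added from a 0.5 mM DMSO stock to PBS (pH 7.4) and incubated at 37 °C. Aliquots taken at successive time points were injected directly onto HPLC with detection at 230 nm. Loss of prodrug and appearance of released parent were followed over time to give the half-life of release.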

[2] = Water solubility of prodrug was determined; conditions: buffer
How it was run: (§1)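 Prodrug solution was passed through a membrane filter, and the dissolved prodrug concentration was then quantified by HPLC. Solubility was set against that of the parent drug measured the same way.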

[3] = Water solubility of prodrug was determined relative to KNI-727; conditions: buffer; how it was run: as §1

Row | T1/2 [1] | Solubility [2] | Relative solubility [3] | Solubility [3] | Structure (SMILES)
1 | 18.7 h | 0.0735 mg/mL (≈ 103 µM) | 6.6 | – | Cc1cccc(C)c1OCC(=O)N[C@@H](Cc1ccccc1)[C@H](OC(=O)CCC(=O)NCC(=O)O)C(=O)N1CSC(C)(C)[C@H]1C(=O)NC(C)(C)C
2 | 0.333 h | 0.21 mg/mL (≈ 295 µM) | 18.9 | – | Cc1cccc(C)c1OCC(=O)N[C@@H](Cc1ccccc1)[C@H](OC(=O)CCC(=O)NCC(N)=O)C(=O)N1CSC(C)(C)[C@H]1C(=O)NC(C)(C)C
3 | 0.35 h | 115.4 mg/mL | – | 10400 mg/mL | Cc1cccc(C)c1OCC(=O)N[C@@H](Cc1ccccc1)[C@H](OC(=O)CCC(=O)NCCN)C(=O)N1CSC(C)(C)[C@H]1C(=O)NC(C)(C)C.Cl
4 | 8.8 h | < 0.0111 mg/mL | – | – | Cc1cccc(C)c1OCC(=O)N[C@@H](Cc1ccccc1)[C@H](OC(=O)CCC(=O)NCc1ccccc1)C(=O)N1CSC(C)(C)[C@H]1C(=O)NC(C)(C)C.Cl

More lines, now with the values behind:

Row | Structure (SMILES) | T1/2 [1] | Solubility [2] | Relative solubility [3] | Solubility [3]
5 | Cc1cccc(C)c1OCC(=O)N[C@@H](Cc1ccccc1)[C@H](OC(=O)CCC(=O)NCCC(=O)O)C(=O)N1CSC(C)(C)[C@H]1C(=O)NC(C)(C)C | 16.8 h | – | – | –
6 | Cc1cccc(C)c1OCC(=O)N[C@@H](Cc1ccccc1)[C@H](OC(=O)CCC(N)=O)C(=O)N1CSC(C)(C)[C@H]1C(=O)NC(C)(C)C | 16 h | 0.0895 mg/mL (≈ 137 µM) | 8.1 | –
7 | Cc1cccc(C)c1OCC(=O)N[C@@H](Cc1ccccc1)[C@H](OC(=O)CCCC(=O)NCCN)C(=O)N1CSC(C)(C)[C@H]1C(=O)NC(C)(C)C.Cl | 28 h | 56.9 mg/mL | – | 5130 mg/mL
8 | Cc1cccc(C)c1OCC(=O)N[C@@H](Cc1ccccc1)[C@H](OC(=O)CC(C)(C)C(=O)NCCN)C(=O)N1CSC(C)(C)[C@H]1C(=O)NC(C)(C)C.Cl | < 0.017 h | 136.7 mg/mL | – | 12300 mg/mL
9 | Cc1cccc(C)c1OCC(=O)N[C@@H](Cc1ccccc1)[C@H](OC(=O)CCC(=O)NCCN(C)C)C(=O)N1CSC(C)(C)[C@H]1C(=O)NC(C)(C)C.Cl | 0.183 h | 171.5 mg/mL | – | –
